According to ChEMBL document CHEMBL2034896, “Terpenoids from Chloranthus serratus and their anti-inflammatory activities” (J Nat Prod, 2012):

System: RAW264.7
Assay: Antiinflammatory activity in mouse RAW264.7 cells assessed as inhibition of LPS-stimulated nitric oxide production pretreated for 2 hrs before LPS challenge measured after 18 hrs by Griess method
Assay type: functional, cell-based
Summary of the method: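 Murine RAW264.7 macrophages are stimulated with LPS, and NO released into the medium is measured. The read-out is an IC50.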

SMILES | IC50 [µM]
C=C1C[C@@H](O)[C@H]2C(C)(C)[C@@H](O)CC[C@]2(C)[C@H]1C/C=C(\C)C=O | > 10
CC1=C2C[C@@H]3[C@](C)(CCC[C@]3(C)O)C[C@@H]2OC1=O | > 10
CC1=C2C[C@@H]3[C@](C)(CCC[C@]3(C)O)C[C@]2(O)OC1=O | > 10
C=C1CC[C@@H]2[C@](C)(O)C[C@@]3(O)OC(=O)C(C)=C3[C@@]2(O)C1 | > 10
COC(=O)/C(C)=C1\C(=O)[C@H](O)[C@]2(C)C3=C(C[C@@H]4[C@]5(OC(=O)C6=C5C[C@H]5[C@](O)(COC(=O)/C(C)=C/COC(=O)CCC(=O)OC6)[C@H]6C[C@H]6[C@]45C)[C@H]31)[C@H]1C[C@H]12 [SHIZUKAOL B] | 0.15
COC(=O)/C(C)=C1/C(=O)[C@H](O)[C@]2(C)C3=C1[C@]14OC(=O)C(COC(C)=O)=C1C[C@H]1C[C@H]5C[C@H]5[C@]1(C)[C@@H]4C[C@]3(O)[C@H]1C[C@H]12 [SHIZUKAOL D] | 7.22

The next lines start with the values.

IC50 [µM] | SMILES
> 10 | CCO[C@]12OC(=O)C(C)=C1C1=C3[C@@](C)(C2=O)[C@@H]2C[C@@H]2[C@@]3(O)C[C@@H]2[C@]13OC(=O)C1=C3C[C@H]3[C@](O)(COC(=O)/C(C)=C/COC(=O)CCC(=O)OC1)[C@H]1C[C@H]1[C@]23C
0.22 | CC1=C2C3=C4C(=C[C@@H]5[C@]36OC(=O)C3=C6C[C@H]6[C@](O)(COC(=O)/C(C)=C/COC(=O)CCC(=O)OC3)[C@H]3C[C@H]3[C@]56C)[C@H]3C[C@H]3[C@]4(C)[C@@H](O)[C@@]2(O)OC1=O
> 10 | C=C1CC[C@H]2C(C)(C)[C@@H](O)CC[C@]2(C)[C@H]1C/C=C(\C)C=O
0.47 | C[C@@H]1C[C@H]2[C@@H]3CCC4=CC(=O)C=C[C@]4(C)[C@@]3(F)[C@@H](O)C[C@]2(C)[C@@]1(O)C(=O)CO [DEXAMETHASONE]
